Drawing on ChEMBL document CHEMBL3763097, “Synthesis and biological evaluation of 5,10-dihydro-11H-dibenzo[b,e][1,4]diazepin-11-one structural derivatives as anti-cancer and apoptosis inducing agents” (Eur J Med Chem, 2016), this text covers IC50 for 13 molecules.

Bounds are passed on as bounds.

A word on the IC50: it is the concentration at which inhibition is half-maximal.

Test system in the first experiment: not listed separately
Kind of experiment: Cytotoxicity against human PC3 cells assessed as growth inhibition after 72 hrs by MTT assay. It is filed as functional, cell-based. The conditions noted are these: PC-3, 72 h. The essentials: (§1)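 Cells in RPMI 1640 (PC-3, A549, MDA-MB-231) or DMEM (U87MG, MCF-7) with 10% FBS, passages 4-10, were seeded at 3000-5000 per well and left 24 h. Compounds in DMSO/medium were added for 72 h; DMSO served as control. MTT (5 mg/mL) was added for 4 h and formazan dissolved in DMSO. Absorbance was read at 570 nm minus 630 nm. % inhibition was taken versus DMSO, with IC50 by probit; mean ± SD of three experiments in triplicate.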
Background: Formazan colour is commonly taken as a measure of viable cells.
Turning to `O=C1c2ccccc2Nc2ccccc2N1Cc1cn(Cc2ccc(Cl)cc2)nn1`, the IC50 is 1.12 µM.
In the case of `O=C1c2ccccc2Nc2ccccc2N1Cc1cn(Cc2ccc(OC(F)(F)F)cc2)nn1`, the IC50 is more than 50 µM.
Consider `O=C1c2ccccc2Nc2ccccc2N1Cc1cn(Cc2cccc([N+](=O)[O-])c2)nn1`, for which the IC50 amounted to 0.47 µM.
Consider `O=C1Nc2ccccc2Nc2ccccc21`, for which the IC50 came out at 41.9 µM.
The same measure, in the same setting: to `O=C1c2ccccc2Nc2ccccc2N1Cc1cn(Cc2ccc([N+](=O)[O-])cc2)nn1` belongs more than 50 µM; to `O=C1c2ccccc2Nc2ccccc2N1Cc1cn(Cc2cccc(F)c2)nn1`, 7.21 µM.
With `O=C1c2ccccc2Nc2ccccc2N1Cc1cn(Cc2ccccc2F)nn1`, the IC50 amounted to 8.63 µM.
In the case of `O=C1c2ccccc2Nc2ccccc2N1Cc1cn(Cc2ccc(F)cc2)nn1`, the IC50 turned out to be 17.3 µM.
As for `C#CCN1C(=O)c2ccccc2Nc2ccccc21`, the IC50 came out at 0.98 µM.
`O=c1[nH]cc(F)c(=O)[nH]1` [FLUOROURACIL]: the IC50 is 1.44 µM.
Still for that read-out and setting: to `O=C1c2ccccc2Nc2ccccc2N1Cc1cn(Cc2cccc3c2OCO3)nn1` belongs 10.7 µM; to `COc1ccc(OC)c(Cn2cc(CN3C(=O)c4ccccc4Nc4ccccc43)nn2)c1`, more than 50 µM.
On the same count and under the same terms, the figure for `COc1cc(Cn2cc(CN3C(=O)c4ccccc4Nc4ccccc43)nn2)cc(OC)c1OC` is more than 50 µM.

A further experiment deals with A549. Briefly: Cytotoxicity against human A549 cells assessed as growth inhibition after 72 hrs by MTT assay. It is filed as functional, cell-based. The conditions noted are these: A549, 72 h. The essentials:
as §1
With `O=C1c2ccccc2Nc2ccccc2N1Cc1cn(Cc2ccc(Cl)cc2)nn1`, the IC50 is 4.97 µM.
Still for that read-out and setting: the figure for `O=C1c2ccccc2Nc2ccccc2N1Cc1cn(Cc2ccc(OC(F)(F)F)cc2)nn1` is more than 50 µM; for `O=C1c2ccccc2Nc2ccccc2N1Cc1cn(Cc2cccc([N+](=O)[O-])c2)nn1` it is more than 50 µM; for `O=C1Nc2ccccc2Nc2ccccc21` it is 37.1 µM.
Still for that read-out and setting: the figure for `O=C1c2ccccc2Nc2ccccc2N1Cc1cn(Cc2ccc([N+](=O)[O-])cc2)nn1` is 47.9 µM; for `O=C1c2ccccc2Nc2ccccc2N1Cc1cn(Cc2cccc(F)c2)nn1` it is 8.37 µM.
Same read-out and setting: to `O=C1c2ccccc2Nc2ccccc2N1Cc1cn(Cc2ccccc2F)nn1` belongs 11.3 µM; to `O=C1c2ccccc2Nc2ccccc2N1Cc1cn(Cc2ccc(F)cc2)nn1`, 26.7 µM.
For `C#CCN1C(=O)c2ccccc2Nc2ccccc21`, the IC50 worked out at 19 µM.
For the molecule `O=c1[nH]cc(F)c(=O)[nH]1` [FLUOROURACIL], the concentration for half-maximal inhibition (IC50) was 3.47 µM.
Regarding `O=C1c2ccccc2Nc2ccccc2N1Cc1cn(Cc2cccc3c2OCO3)nn1`, the IC50 stood at 10.7 µM.
Same read-out and setting: to `COc1ccc(OC)c(Cn2cc(CN3C(=O)c4ccccc4Nc4ccccc43)nn2)c1` belongs 13.3 µM; to `COc1cc(Cn2cc(CN3C(=O)c4ccccc4Nc4ccccc43)nn2)cc(OC)c1OC`, 8.78 µM.

Test system in the next experiment: not listed separately
Briefly: Cytotoxicity against human U87MG cells assessed as growth inhibition after 72 hrs by MTT assay. It counts as functional, cell-based, U-87MG ATCC. The conditions noted are these: U-87 MG. In a few lines:
as §1
With `O=C1c2ccccc2Nc2ccccc2N1Cc1cn(Cc2ccc(Cl)cc2)nn1`, the half-maximal inhibitory concentration (IC50) worked out at 24.3 µM.
Still for that read-out and setting: to `O=C1c2ccccc2Nc2ccccc2N1Cc1cn(Cc2ccc(OC(F)(F)F)cc2)nn1` belongs more than 50 µM.
As to `O=C1c2ccccc2Nc2ccccc2N1Cc1cn(Cc2cccc([N+](=O)[O-])c2)nn1`, the IC50 was found to be 39.4 µM.
On the same count and under the same terms, to `O=C1Nc2ccccc2Nc2ccccc21` belongs 8.97 µM; to `O=C1c2ccccc2Nc2ccccc2N1Cc1cn(Cc2ccc([N+](=O)[O-])cc2)nn1`, 32.9 µM.
On the same count and under the same terms, to `O=C1c2ccccc2Nc2ccccc2N1Cc1cn(Cc2cccc(F)c2)nn1` belongs 2.06 µM; to `O=C1c2ccccc2Nc2ccccc2N1Cc1cn(Cc2ccccc2F)nn1`, 48.2 µM; to `O=C1c2ccccc2Nc2ccccc2N1Cc1cn(Cc2ccc(F)cc2)nn1`, 37.7 µM.
Consider `C#CCN1C(=O)c2ccccc2Nc2ccccc21`, for which the IC50 was found to be 22.2 µM.
On the same count and under the same terms, the figure for `O=c1[nH]cc(F)c(=O)[nH]1` [FLUOROURACIL] is 3.61 µM; for `O=C1c2ccccc2Nc2ccccc2N1Cc1cn(Cc2cccc3c2OCO3)nn1` it is 13.5 µM; for `COc1ccc(OC)c(Cn2cc(CN3C(=O)c4ccccc4Nc4ccccc43)nn2)c1` it is 31.2 µM.
Take `COc1cc(Cn2cc(CN3C(=O)c4ccccc4Nc4ccccc43)nn2)cc(OC)c1OC`: the IC50 worked out at 1.78 µM.

The test system of the next experiment is MCF7. Briefly: Cytotoxicity against human MCF7 cells assessed as growth inhibition after 72 hrs by MTT assay. It counts as functional, cell-based. The conditions noted are these: MCF7, 72 h. In a few lines:
as §1
As for `O=C1c2ccccc2Nc2ccccc2N1Cc1cn(Cc2ccc(Cl)cc2)nn1`, the IC50 was determined as 39 µM.
Still for that read-out and setting: the figure for `O=C1c2ccccc2Nc2ccccc2N1Cc1cn(Cc2ccc(OC(F)(F)F)cc2)nn1` is 29.6 µM.
`O=C1c2ccccc2Nc2ccccc2N1Cc1cn(Cc2cccc([N+](=O)[O-])c2)nn1`: the IC50 came out at 0.65 µM.
The same measure, in the same setting: the figure for `O=C1Nc2ccccc2Nc2ccccc21` is more than 50 µM; for `O=C1c2ccccc2Nc2ccccc2N1Cc1cn(Cc2ccc([N+](=O)[O-])cc2)nn1` it is 0.93 µM; for `O=C1c2ccccc2Nc2ccccc2N1Cc1cn(Cc2cccc(F)c2)nn1` it is 4.12 µM.
The same measure, in the same setting: the figure for `O=C1c2ccccc2Nc2ccccc2N1Cc1cn(Cc2ccccc2F)nn1` is 5.27 µM; for `O=C1c2ccccc2Nc2ccccc2N1Cc1cn(Cc2ccc(F)cc2)nn1` it is more than 50 µM; for `C#CCN1C(=O)c2ccccc2Nc2ccccc21` it is 7.63 µM.
Take `O=C1c2ccccc2Nc2ccccc2N1Cc1cn(Cc2cccc3c2OCO3)nn1`: the IC50 worked out at 17.8 µM.
Regarding `COc1ccc(OC)c(Cn2cc(CN3C(=O)c4ccccc4Nc4ccccc43)nn2)c1`, the half-inhibitory concentration (IC50) came out at 7.48 µM.
On the same count and under the same terms, the figure for `COc1cc(Cn2cc(CN3C(=O)c4ccccc4Nc4ccccc43)nn2)cc(OC)c1OC` is 10.3 µM.

The subject of another experiment is MDA-MB-231. Kind of experiment: Cytotoxicity against human MDA-MB-231 cells assessed as growth inhibition after 72 hrs by MTT assay. It counts as functional, cell-based. The conditions noted are these: MDA-MB-231, 72 h. The essentials:
as §1
On to `O=C1c2ccccc2Nc2ccccc2N1Cc1cn(Cc2ccc(Cl)cc2)nn1`, for which the IC50 came out at 2.31 µM.
Still for that read-out and setting: to `O=C1c2ccccc2Nc2ccccc2N1Cc1cn(Cc2ccc(OC(F)(F)F)cc2)nn1` belongs more than 50 µM.
The same measure, in the same setting: to `O=C1c2ccccc2Nc2ccccc2N1Cc1cn(Cc2cccc([N+](=O)[O-])c2)nn1` belongs 1.52 µM.
The same measure, in the same setting: to `O=C1Nc2ccccc2Nc2ccccc21` belongs more than 50 µM; to `O=C1c2ccccc2Nc2ccccc2N1Cc1cn(Cc2ccc([N+](=O)[O-])cc2)nn1`, 42.6 µM.
As to `O=C1c2ccccc2Nc2ccccc2N1Cc1cn(Cc2cccc(F)c2)nn1`, the IC50 stood at 3.53 µM.
The same measure, in the same setting: to `O=C1c2ccccc2Nc2ccccc2N1Cc1cn(Cc2ccccc2F)nn1` belongs more than 50 µM; to `O=C1c2ccccc2Nc2ccccc2N1Cc1cn(Cc2ccc(F)cc2)nn1`, 4.08 µM.
As to `C#CCN1C(=O)c2ccccc2Nc2ccccc21`, the IC50 was 16.5 µM.
On the same count and under the same terms, to `O=C1c2ccccc2Nc2ccccc2N1Cc1cn(Cc2cccc3c2OCO3)nn1` belongs 10.2 µM; to `COc1ccc(OC)c(Cn2cc(CN3C(=O)c4ccccc4Nc4ccccc43)nn2)c1`, 3.5 µM.
Take `COc1cc(Cn2cc(CN3C(=O)c4ccccc4Nc4ccccc43)nn2)cc(OC)c1OC`: the half-maximal inhibitory concentration (IC50) is 0.43 µM.
